In the library only some 2.6% were active in any assay of this set; here they are far more common.
NadD inh: inhibitors of S. aureus NadD, primary screen, biochemical, colorimetric, uHTS. Nicotinate-nucleotide adenylyltransferase NadD (Staphylococcus aureus N315). purified NadD enzyme, colorimetric absorbance read-out. inhibition, % at 20 µM. 0.78% of 360,000 active. AID 602399, 2012; in the data active = inhibition above about 26%
Scp-1 inhibitor: Scp-1 phosphatase inhibitors, primary screen, biochemical, colorimetric, uHTS. Recombinant Scp1, phosphopeptide, malachite green phosphate absorbance. 0.88% of 340,000 active. AID 493091, 2011. inhibition, % at 20 µM;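 active = inhibition above about 50% at 20 µM, limit read from the data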;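 also: plate controls were DMSO wells with enzyme for no effect and wells lacking enzyme for full effect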
Target sequence (Q9GZU7 76-261 limits assumed): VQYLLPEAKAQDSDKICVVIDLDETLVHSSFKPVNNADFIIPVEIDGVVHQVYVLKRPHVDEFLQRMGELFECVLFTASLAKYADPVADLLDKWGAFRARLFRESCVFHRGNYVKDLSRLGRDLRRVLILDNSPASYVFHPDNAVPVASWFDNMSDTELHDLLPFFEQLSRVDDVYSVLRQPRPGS
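assay system = SCP-1 phosphatase catalytic domain, residues 76-261 | buffer or medium = 50 mM Tris acetate pH 5.5, 0.005% Tween-20, 10 mM MgCl2 | incubation = enzyme reaction 45 min at room temperature, colour 5 min, stabilisation 30 min | signal = Phosphate-binding colour reagent, absorbance read at 630 nm | measure = % inhibition at 20 µM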
rCAG RNA binder: binders of r(CAG) RNA repeats, primary screen, biochemical, fluorescence; r(CAG) RNA repeat, TO-PRO-1 dye displacement fluorescence; 1.3% of 370,000 active; inhibition, % at 3 µM;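 active = inhibition above the plate cutoff, the mean of all test compounds on that plate plus 3 SD, cut at about 35% in these data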;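 also: 0% = DMSO alone and 100% = 100 µM mitoxantrone as full dye displacement; higher means more dye released from RNA so lower well fluorescence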
LMPTP inh: LMPTP phosphatase inhibitors, primary screen, biochemical, fluorescence intensity, uHTS | 0.22% of 360,000 active | inhibition, % at 20 µM | recombinant LMPTP-A, OMFP fluorogenic substrate | AID 651560, 2012 | Low molecular weight phosphotyrosine protein phosphatase (Homo sapiens), P24666;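 active = compounds that cut the enzyme signal by at least half of the control window in the single-dose screen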;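 also: plate controls were DMSO wells with enzyme plus substrate for no effect and substrate without enzyme for full effect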
Target sequence (P24666 whole entry, looked up): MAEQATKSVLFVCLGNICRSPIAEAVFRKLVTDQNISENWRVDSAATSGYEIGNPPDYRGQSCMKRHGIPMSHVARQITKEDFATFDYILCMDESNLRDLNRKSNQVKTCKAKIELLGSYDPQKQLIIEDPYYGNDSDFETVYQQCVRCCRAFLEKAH
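Test system – LMPTP-A phosphatase enzyme · Quantity – 0.625 nM LMPTP-A final · Reagent – OMFP substrate, 400 µM final · Dosing – one test concentration per compound, 20 µM, with 3% DMSO overall · Timing – 50 min enzyme reaction at room temperature, protected from light · Detection – fluorescence intensity · Controls – substrate-only low control, DMSO enzyme-plus-substrate high control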
STEP inh: STEP phosphatase inhibitors, primary screen, biochemical, fluorescence intensity, uHTS; Tyrosine-protein phosphatase non-receptor type 5 (Homo sapiens), P54829; recombinant STEP, OMFP fluorogenic substrate; inhibition, % at 20 µM; 0.25% of 360,000 active; AID 588621, 2011;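 active = inhibition at 20 µM, scaled per plate between control wells, above about 37%, limit read from the data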;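 also: 0% = DMSO with enzyme and substrate and 100% = substrate only without enzyme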
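Material: STEP (striatal-enriched tyrosine phosphatase) enzyme, cell-free | Medium: 50 mM Bis-Tris pH 6.0 with 2.5 mM DTT and 0.005% Tween 20 | Read-out: Percent inhibition scaled to no-enzyme and uninhibited-enzyme controls, plate-pattern corrected | Signal: Fluorescence read at 480 nm ex / 540 nm em | Times: 20 min reaction, room temperature, in the dark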
STEP inh conf: STEP phosphatase inhibitor hit confirmation, biochemical, fluorescence intensity, single concentration. shares compounds with STEP inh. recombinant STEP, OMFP fluorogenic substrate. inhibition, % at 20 µM. 32% of 520 active; call rule not given here;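 also: 0% = enzyme with substrate plus DMSO and 100% = substrate without enzyme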
NadD inh conf: inhibitors of S. aureus NadD, confirmation, biochemical, colorimetric, single concentration. shares compounds with NadD inh. AID 624309, 2012. inhibition, % at 20 µM. purified S. aureus NadD, colorimetric enzyme assay. 13% of 2,000 active; in the data active = inhibition mostly above about 42%, no sharp cut-off; inactive = mostly below about 42%
rCAG binder conf: small molecules binding CAG repeat RNA – biochemical, fluorescence, confirmation; 70% of 4,300 active; shares compounds with rCAG RNA binder; inhibition, % at 3 µM; r(CAG) RNA repeat, TO-PRO-1 dye displacement fluorescence;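 active = inhibition above a per-plate cutoff, the mean inhibition of sample wells plus 3 SD, cut at about 35% in these data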;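 also: loss of TO-PRO-1 fluorescence as compound displaces dye from 1x1 AA loop RNA; 0% = DMSO only wells and 100% = 100 µM mitoxantrone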
dCAG dye counter: displacement of TO-PRO-1 from CAG DNA duplex, counter-screen for rCAG RNA repeat binder project, biochemical, fluorescence, TO-PRO-1 dye, d(CAG) DNA oligo. d(CAG) DNA oligo TO-PRO-1 dye displacement. AID 652068, 2013. inhibition, % at 3 µM. 94% of 4,300 active. shares compounds with rCAG RNA binder;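 active = inhibition above its plate's cutoff, the mean test-well inhibition plus 3 SD, cut at about 4.8% in these data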;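 also: 0% = DNA dye mix with DMSO and 100% = 100 µM mitoxantrone; hits displace the dye from DNA and so lower well fluorescence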
An asterisk follows results filed as active; i = inactive; · = no result given.

SMILES | NadD inh | Scp-1 inhibitor | rCAG RNA binder | LMPTP inh | STEP inh | STEP inh conf | others
O=C(N/N=C/c1ccc(OC(=O)c2cccc(F)c2)cc1)c1cccnc1 | 7 | 20 | 1 | 57* | 98* | 2
NS(=O)(=O)c1ccc(NC(=S)NCCc2ccccc2)cc1 | -9 | -21 | 3 | 0 | 52* | 38*
COC(=O)C1=C(C)N(Cc2cccc(C(F)(F)F)c2)C(=NCc2ccc(OC)cc2)NC1c1ccccc1C(F)(F)F (stereo not drawn) | · | · | 4 | · | · | ·
CCCSC1=N/C(=C\c2ccc3c(c2)OCO3)C(=O)S1 | 40* | -11 | 14 | 1 | 3 | · | NadD inh conf=-3
CCCCOCCCNC(=O)C[C@H]1C[C@@]2(C(=O)OC)C(=C[C@H](C(C)C)O[C@@H]2C2CC2)N(Cc2ccc(Cl)cc2Cl)C1=O | · | · | 7 | · | · | ·
COC(=O)C1CN(Cc2cn(Cc3ccc(Cl)cc3)nn2)CCS(=O)(=O)N1Cc1ccc(Cl)cc1 (stereo not drawn) | · | · | 5 | · | · | ·
O=C1CC(=O)Nc2cc(S(=O)(=O)NCc3cccs3)ccc2N1 | -2 | -3 | 1 | -1 | 74* | 8
CSc1ccc(C=NNc2ccc(S(=O)(=O)Nc3ccccc3C(=O)O)cc2[N+](=O)[O-])cc1 | 41* | 5 | 17 | 91* | 44* | 59* | NadD inh conf=21
Oc1ccc2ccccc2c1C=NN1CCN(Cc2ccc(Cl)cc2)CC1 | · | · | 3 | · | · | ·
Nc1ccc2c(O)cc(S(=O)(=O)O)cc2c1 | 4 | 67* | 87* | 26 | 38* | 68* | rCAG binder conf=34;dCAG dye counter=9.7*
Cc1ccc(NC(=S)N(CCCN2CCOCC2)Cc2cccs2)c(C)c1 | -6 | -1 | -7 | -2 | 55* | 20
O=C(O)c1ccccc1-c1ccc(C=c2sc3nc4cc(Br)cnc4n3c2=O)o1 | 59* | · | 81* | 65* | 80* | · | NadD inh conf=43;rCAG binder conf=72*;dCAG dye counter=39*
CC(C)N(C)CCOC(=O)c1ccccc1Br | -8 | -2 | 2 | -2 | 78* | -4
Cc1cc2nc(/C=C/c3nc4cc(C)c(C)cc4[nH]3)[nH]c2cc1C | 31* | -4 | 2 | 39 | 46* | 19 | NadD inh conf=-17
COc1ccc(C(=O)Nc2cc(-c3ccc(C)cc3)no2)cc1 | -4 | -1 | 0 | 1 | 94* | -5
CCSc1nnc(NC(=O)c2c(-c3ccccc3Cl)noc2C)s1 | -9 | 1 | 2 | 0 | 1 | ·
C=CCN(CC#Cc1ccccc1)CC1CC1 | · | · | -1 | · | · | ·
OCCNc1nc(-c2ccccc2)c2cc(Br)ccc2n1 | -2 | 0 | -3 | 1 | 1 | ·
O=C(O)c1ccccc1-c1ccc(/C=C/c2cc(C(F)(F)F)[nH]c(=O)n2)o1 | 3 | 11 | i | -4 | -101 | ·
Cc1n[nH]c(=O)nc1NCc1ccc(Cl)cc1 | 0 | 0 | 2 | -2 | 39* | 20
CC1(C(=O)NS(=O)(=O)c2ccccc2Cl)CCN1C(=O)Cc1ccc(Cl)cc1Cl (stereo not drawn) | -7 | · | 23 | 0 | 2 | ·
O=C(O)c1ccccc1/C=N/Nc1ccc(S(=O)(=O)N2CCCC2)cc1[N+](=O)[O-] | -9 | -7 | 8 | 2 | 1 | ·
CCn1c(COc2ccc(C)cc2)nnc1SCC(=O)Nc1ccc(Oc2ccccc2)cc1 | · | · | 3 | · | · | ·
